Laboratory results taken from ChEMBL document CHEMBL3797200, “Mohangic Acids A-E, p-Aminoacetophenonic Acids from a Marine-Mudflat-Derived Streptomyces sp” (J Nat Prod, 2016).
Activity calls are given as the source filed them. The calls are words filed in the database; no cut-off is given here.

Key:
A549 = assay: Cytotoxicity against human A549 cells after 72 hrs by SRB assay; type: functional, cell-based; settings: A549, 72 h
Mus musculus [1] = species on record: Mus musculus; assay: Induction of Quinone reductase activity in mouse Hepa1c1c7 cells at 20 uM after 24 hrs by MTT assay relative to control; type: cell-based
Summary of the method: (§1)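 Hepa-1c1c7 murine hepatoma cells plated at 20 000 cells/mL, grown 24 h (37 °C, 5% CO2), then compound-treated 24 h; vehicle 0.1% DMSO, β-naphthoflavone 2 μM positive control. Lysis in Tris/NaCl/MgCl2/0.5% NP-40, then FAD, G6P/G6PDH, NADP, MTT, menadione mix, 10 min; MTT reduction at 610 nm, crystal violet protein on parallel plates; SA = (MTTabs/CVabs)×3345, nmol/min/mg; mean ± SD of four determinations.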

Aspergillus fumigatus = assay: Antifungal activity against Aspergillus fumigatus; type: functional
Candida albicans = assay: Antifungal activity against Candida albicans; type: functional
Escherichia coli = assay: Antibacterial activity against Escherichia coli; type: functional
Proteus hauseri = assay: Antibacterial activity against Proteus hauseri; type: functional
Salmonella enterica = assay: Antibacterial activity against Salmonella enterica; type: functional
Kocuria rhizophila = assay: Antibacterial activity against Kocuria rhizophila; type: functional
Bacillus subtilis = assay: Antibacterial activity against Bacillus subtilis; type: functional
Staphylococcus aureus = assay: Antibacterial activity against Staphylococcus aureus; type: functional
[2] = Cytotoxicity against human SKHEP1 cells after 72 hrs by SRB assay; type: functional, cell-based; settings: SK-HEP1, 72 h
MDA-MB-231 = assay: Cytotoxicity against human MDA-MB-231 cells after 72 hrs by SRB assay; type: functional, cell-based; settings: MDA-MB-231, 72 h
K562 = assay: Cytotoxicity against human K562 cells after 72 hrs by SRB assay; type: functional, cell-based; settings: K562, 72 h
[3] = Cytotoxicity against human SNU638 cells after 72 hrs by SRB assay; type: functional, cell-based; settings: SNU-638, 72 h
[4] = Cytotoxicity against human HCT116 cells after 72 hrs by SRB assay; type: functional, cell-based; settings: HCT-116, 72 h
Mus musculus [5] = species on record: Mus musculus; assay: Induction of Quinone reductase activity in mouse Hepa1c1c7 cells at 5 uM after 24 hrs by MTT assay relative to control; type: cell-based; summary of the method: as §1
Mus musculus [6] = species on record: Mus musculus; assay: Induction of Quinone reductase activity in mouse Hepa1c1c7 cells at 10 uM after 24 hrs by MTT assay relative to control; type: cell-based; summary of the method: as §1
Mus musculus [7] = species on record: Mus musculus; assay: Induction of Quinone reductase activity in mouse Hepa1c1c7 cells at 30 uM after 24 hrs by MTT assay relative to control; type: cell-based; summary of the method: as §1
[8] = Cytotoxicity against mouse Hepa1c1c7 cells; type: cell-based
Mus musculus [9] = species on record: Mus musculus; assay: Induction of Quinone reductase activity in mouse Hepa1c1c7 cells at 2 uM after 24 hrs by MTT assay relative to control; type: cell-based; summary of the method: as §1
Mus musculus [10] = species on record: Mus musculus; assay: Induction of Quinone reductase activity in mouse Hepa1c1c7 cells after 24 hrs by MTT assay; type: cell-based; summary of the method: as §1

Row | SMILES | IC50 (A549) [µM] | Activity (Mus musculus [1]) | MIC (Aspergillus fumigatus) [µM] | MIC (Candida albicans) [µM] | MIC (Escherichia coli) [µM] | MIC (Proteus hauseri) [µM] | MIC (Salmonella enterica) [µM] | MIC (Kocuria rhizophila) [µM] | MIC (Bacillus subtilis) [µM] | MIC (Staphylococcus aureus) [µM] | IC50 [2] [µM] | IC50 (MDA-MB-231) [µM] | IC50 (K562) [µM] | IC50 [3] [µM] | IC50 [4] [µM] | other results
1 | CNc1ccc(C(=O)C[C@@H](O)[C@H](C)C[C@@H](C)[C@H](O)[C@H](C)/C=C/C=C/C=C/[C@H](O)CC(=O)O)cc1 | > 10 | inactive | > 128 | > 128 | > 128 | > 128 | > 128 | > 128 | > 128 | > 128 | > 10 | > 10 | > 10 | > 10 | > 10 | 
2 | C[C@H](/C=C/C=C/C=C/[C@H](O)CC(=O)O)[C@@H](O)[C@H](C)C[C@@H](C)[C@H](O)CC(=O)c1ccc(N)cc1 | > 10 | inactive | > 128 | > 128 | > 128 | > 128 | > 128 | > 128 | > 128 | > 128 | > 10 | > 10 | > 10 | > 10 | > 10 | 
3 | C[C@H](/C=C/C=C/C=C/[C@H](O)CC(=O)O)[C@@H](O)[C@H](C)C[C@@H](C)[C@H](O)CC(=O)c1ccc(N[C@@H]2O[C@H](CO)[C@@H](O)[C@H](O)[C@H]2O)cc1 | > 10 |  | > 128 | > 128 | > 128 | > 128 | > 128 | > 128 | > 128 | > 128 | > 10 | > 10 | > 10 | > 10 | > 10 | fold change (FC) (Mus musculus [5]): 1.5; fold change (FC) (Mus musculus [6]): 1.8; fold change (FC) (Mus musculus [7]): 2.2; Activity [8]: Non-toxic; fold change (FC) (Mus musculus [9]): 1.3; Activity (Mus musculus [10]): Dose-dependent effect; fold change (FC) (Mus musculus [1]): 2.1
4 | CC(=O)Nc1ccc([C@H](O)C[C@@H](O)[C@H](C)C[C@@H](C)[C@H](O)[C@H](C)/C=C/C=C/C=C/[C@H](O)CC(=O)O)cc1 | > 10 | inactive | > 128 | > 128 | > 128 | > 128 | > 128 | > 128 | > 128 | > 128 | > 10 | > 10 | > 10 | > 10 | > 10 | 
5 | CC(=O)Nc1ccc(C(=O)C[C@@H](O)[C@H](C)C[C@@H](C)[C@H](O)[C@H](C)/C=C/C=C/C=C/[C@H](O)CC(=O)O)cc1 | > 10 | inactive | > 128 | > 128 | > 128 | > 128 | > 128 | > 128 | > 128 | > 128 | > 10 | > 10 | > 10 | > 10 | > 10 | 
